Data from ChEMBL document CHEMBL1152488, “Synthesis and evaluation of pyrido[1,2-a]pyrimidines as inhibitors of nitric oxide synthases” (Eur J Med Chem, 2009).

Legend:
[1] = target: Nitric oxide synthase, inducible (Homo sapiens) (UniProt P35228); assay: Inhibition of human iNOS expressed in insect Sf9 cells assessed as residual activity at 100 uM by Griess assay relative to control
How it was run: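 Human iNOS made in Sf9 cells, incubated at 37 °C for 20 min in 50 mM triethanolamine pH 7.5 with 1 mM Mg2+, FAD/FMN 5 µM each, 0.5 mM NADPH, 10 µM H4B, CaM and 1 mM L-arginine. Compound 100 µM final. NADPH cleared with lactate dehydrogenase/pyruvate before Griess reaction (543 nm). Residual activity relative to 1% DMSO control; mean of 5 experiments.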

[2] = target: T1, Nitric oxide synthase 3 (Homo sapiens) (UniProt P29474); assay: Inhibition of human eNOS assessed as residual activity at 100 uM by Griess assay relative to control
T1 sequence (whole entry): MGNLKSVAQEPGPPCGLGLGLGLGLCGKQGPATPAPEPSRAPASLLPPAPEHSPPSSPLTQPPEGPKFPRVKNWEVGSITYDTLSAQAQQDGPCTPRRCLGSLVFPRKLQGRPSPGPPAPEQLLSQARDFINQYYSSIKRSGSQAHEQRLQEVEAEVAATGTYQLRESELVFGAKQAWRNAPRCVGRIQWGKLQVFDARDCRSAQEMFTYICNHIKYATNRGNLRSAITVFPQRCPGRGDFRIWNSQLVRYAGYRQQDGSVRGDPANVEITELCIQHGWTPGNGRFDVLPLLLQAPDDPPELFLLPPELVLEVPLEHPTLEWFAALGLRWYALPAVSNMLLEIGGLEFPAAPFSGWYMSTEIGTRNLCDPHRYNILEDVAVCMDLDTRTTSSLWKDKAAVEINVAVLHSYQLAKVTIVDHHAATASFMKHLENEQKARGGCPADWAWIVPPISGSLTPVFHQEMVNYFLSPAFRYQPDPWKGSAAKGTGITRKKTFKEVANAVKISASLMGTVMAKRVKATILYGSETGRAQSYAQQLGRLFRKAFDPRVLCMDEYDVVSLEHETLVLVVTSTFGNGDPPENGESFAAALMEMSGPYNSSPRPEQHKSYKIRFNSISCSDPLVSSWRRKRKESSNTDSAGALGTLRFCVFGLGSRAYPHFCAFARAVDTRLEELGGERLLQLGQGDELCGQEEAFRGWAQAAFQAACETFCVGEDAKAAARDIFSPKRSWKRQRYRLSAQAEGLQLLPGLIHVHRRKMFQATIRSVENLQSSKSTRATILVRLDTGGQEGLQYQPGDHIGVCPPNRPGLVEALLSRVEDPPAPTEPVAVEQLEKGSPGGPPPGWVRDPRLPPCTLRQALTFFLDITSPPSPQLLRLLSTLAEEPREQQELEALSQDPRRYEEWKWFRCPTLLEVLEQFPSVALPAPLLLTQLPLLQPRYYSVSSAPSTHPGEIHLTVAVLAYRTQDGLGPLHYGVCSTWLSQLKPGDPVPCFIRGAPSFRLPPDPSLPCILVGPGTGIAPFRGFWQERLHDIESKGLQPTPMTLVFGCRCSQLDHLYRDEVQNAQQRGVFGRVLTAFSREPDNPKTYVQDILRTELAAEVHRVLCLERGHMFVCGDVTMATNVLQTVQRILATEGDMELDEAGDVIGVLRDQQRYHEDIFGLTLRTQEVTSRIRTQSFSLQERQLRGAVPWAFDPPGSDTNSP
How it was run: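 Human eNOS expressed in Pichia pastoris. Incubated 20 min at 37 °C in triethanolamine pH 7.5 with 0.5 mM Ca2+, CaM, H4B 10 µM, FAD/FMN 5 µM, NADPH 0.5 mM, L-arginine 1 mM and compound at 100 µM final. Nitrite read by Griess (543 nm) after LDH/pyruvate NADPH removal; % of 1% DMSO control from 5 experiments.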

[3] = Lipophilicity, log D at pH 7.4 by HPLC method; conditions: buffer
[4] = target: T2, Nitric oxide synthase 3 (Bos taurus) (UniProt P29473); assay: Inhibition of bovine eNOS expressed in insect Sf9 cells assessed as residual activity at 100 uM by Griess assay relative to control
T2 sequence (whole entry): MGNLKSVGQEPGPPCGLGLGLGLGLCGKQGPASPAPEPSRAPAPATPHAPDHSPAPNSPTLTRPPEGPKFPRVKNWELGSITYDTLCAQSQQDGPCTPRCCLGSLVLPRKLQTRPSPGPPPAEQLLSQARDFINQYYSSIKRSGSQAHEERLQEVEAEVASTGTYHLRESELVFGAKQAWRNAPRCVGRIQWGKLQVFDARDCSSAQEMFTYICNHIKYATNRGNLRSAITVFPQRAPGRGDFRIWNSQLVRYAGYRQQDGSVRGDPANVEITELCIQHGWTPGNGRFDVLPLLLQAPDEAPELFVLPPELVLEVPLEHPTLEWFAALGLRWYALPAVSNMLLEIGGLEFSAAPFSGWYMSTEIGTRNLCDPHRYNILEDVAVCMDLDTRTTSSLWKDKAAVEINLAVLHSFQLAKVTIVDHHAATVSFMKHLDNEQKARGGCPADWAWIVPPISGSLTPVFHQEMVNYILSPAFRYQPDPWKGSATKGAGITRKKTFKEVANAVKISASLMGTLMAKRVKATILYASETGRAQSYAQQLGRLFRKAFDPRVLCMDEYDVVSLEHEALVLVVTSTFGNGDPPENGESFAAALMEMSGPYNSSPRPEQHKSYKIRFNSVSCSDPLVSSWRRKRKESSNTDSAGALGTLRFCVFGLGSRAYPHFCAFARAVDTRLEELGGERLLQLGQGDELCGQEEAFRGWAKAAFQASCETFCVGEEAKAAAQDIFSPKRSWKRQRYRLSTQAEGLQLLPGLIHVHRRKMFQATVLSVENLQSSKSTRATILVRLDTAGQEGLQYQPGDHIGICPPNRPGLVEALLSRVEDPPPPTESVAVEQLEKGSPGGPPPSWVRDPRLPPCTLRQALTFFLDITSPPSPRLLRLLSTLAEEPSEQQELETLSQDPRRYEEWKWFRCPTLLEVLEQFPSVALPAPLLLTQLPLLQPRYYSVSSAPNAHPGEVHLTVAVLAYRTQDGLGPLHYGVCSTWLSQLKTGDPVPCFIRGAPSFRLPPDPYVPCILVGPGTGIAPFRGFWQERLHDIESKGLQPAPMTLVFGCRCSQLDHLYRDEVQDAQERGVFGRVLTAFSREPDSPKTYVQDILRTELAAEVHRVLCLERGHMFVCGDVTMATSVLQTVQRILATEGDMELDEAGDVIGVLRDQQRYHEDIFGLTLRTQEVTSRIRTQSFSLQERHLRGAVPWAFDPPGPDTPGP
How it was run: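 Bovine eNOS from Sf9 cells. Reaction: triethanolamine buffer pH 7.5, 0.5 mM Ca2+, 10 µg/ml CaM, 10 µM H4B, FAD, FMN, 0.5 mM NADPH, 1 mM L-arginine, with 100 µM compound, 20 min at 37 °C. After NADPH removal by LDH/pyruvate, nitrite measured by Griess at 543 nm. Expressed as % residual activity versus 1% DMSO control, 5 experiments.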

[5] = target: T3, Nitric oxide synthase, inducible (Mus musculus) (UniProt P29477); assay: Inhibition of mouse iNOS expressed in insect Sf9 cells assessed as residual activity at 100 uM by Griess assay relative to control
T3 sequence (whole entry): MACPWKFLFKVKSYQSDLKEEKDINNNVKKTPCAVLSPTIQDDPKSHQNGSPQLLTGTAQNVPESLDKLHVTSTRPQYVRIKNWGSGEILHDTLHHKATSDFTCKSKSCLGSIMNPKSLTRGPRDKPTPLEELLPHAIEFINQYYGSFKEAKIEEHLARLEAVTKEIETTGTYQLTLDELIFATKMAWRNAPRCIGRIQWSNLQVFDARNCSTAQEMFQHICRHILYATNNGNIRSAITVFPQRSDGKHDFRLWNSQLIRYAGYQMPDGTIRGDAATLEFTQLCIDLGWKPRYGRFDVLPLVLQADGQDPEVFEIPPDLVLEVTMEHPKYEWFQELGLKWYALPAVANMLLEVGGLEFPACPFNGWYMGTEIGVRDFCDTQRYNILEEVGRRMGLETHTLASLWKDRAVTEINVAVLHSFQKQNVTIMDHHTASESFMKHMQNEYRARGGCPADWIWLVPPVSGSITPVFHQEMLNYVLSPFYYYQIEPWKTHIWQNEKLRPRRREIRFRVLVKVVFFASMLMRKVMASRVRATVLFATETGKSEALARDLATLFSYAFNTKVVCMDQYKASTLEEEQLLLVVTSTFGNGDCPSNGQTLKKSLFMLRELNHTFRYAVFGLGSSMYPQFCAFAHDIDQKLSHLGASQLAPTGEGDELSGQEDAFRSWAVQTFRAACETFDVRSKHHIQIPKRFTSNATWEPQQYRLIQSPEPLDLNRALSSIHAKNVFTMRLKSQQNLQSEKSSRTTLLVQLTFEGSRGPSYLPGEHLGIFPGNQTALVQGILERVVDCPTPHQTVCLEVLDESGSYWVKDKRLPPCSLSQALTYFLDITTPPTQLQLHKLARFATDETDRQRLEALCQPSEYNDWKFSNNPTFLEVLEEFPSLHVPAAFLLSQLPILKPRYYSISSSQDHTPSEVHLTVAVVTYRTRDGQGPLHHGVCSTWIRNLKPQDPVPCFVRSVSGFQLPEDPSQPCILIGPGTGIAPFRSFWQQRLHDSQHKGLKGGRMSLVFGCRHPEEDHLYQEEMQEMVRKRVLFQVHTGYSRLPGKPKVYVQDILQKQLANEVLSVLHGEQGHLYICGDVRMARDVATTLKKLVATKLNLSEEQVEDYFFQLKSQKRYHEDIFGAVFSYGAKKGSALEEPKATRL
How it was run: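 Murine iNOS produced in Sf9 insect cells. Buffer: 50 mM triethanolamine pH 7.5, 1 mM CHAPS, 10 mM 2-mercaptoethanol, 0.5 mM EDTA. Additions: 1 mM Mg2+, 5 µM FAD, 5 µM FMN, 0.5 mM NADPH, 10 µM H4B, 10 µg/ml CaM, 1 mM L-arginine. Compound at 100 µM final, 37 °C for 20 min. NADPH removed with LDH/pyruvate, then Griess read at 543 nm. Values are % of 1% DMSO control, 5 experiments.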

Chain of Nitric oxide synthase, inducible (Homo sapiens) (P35228 whole entry): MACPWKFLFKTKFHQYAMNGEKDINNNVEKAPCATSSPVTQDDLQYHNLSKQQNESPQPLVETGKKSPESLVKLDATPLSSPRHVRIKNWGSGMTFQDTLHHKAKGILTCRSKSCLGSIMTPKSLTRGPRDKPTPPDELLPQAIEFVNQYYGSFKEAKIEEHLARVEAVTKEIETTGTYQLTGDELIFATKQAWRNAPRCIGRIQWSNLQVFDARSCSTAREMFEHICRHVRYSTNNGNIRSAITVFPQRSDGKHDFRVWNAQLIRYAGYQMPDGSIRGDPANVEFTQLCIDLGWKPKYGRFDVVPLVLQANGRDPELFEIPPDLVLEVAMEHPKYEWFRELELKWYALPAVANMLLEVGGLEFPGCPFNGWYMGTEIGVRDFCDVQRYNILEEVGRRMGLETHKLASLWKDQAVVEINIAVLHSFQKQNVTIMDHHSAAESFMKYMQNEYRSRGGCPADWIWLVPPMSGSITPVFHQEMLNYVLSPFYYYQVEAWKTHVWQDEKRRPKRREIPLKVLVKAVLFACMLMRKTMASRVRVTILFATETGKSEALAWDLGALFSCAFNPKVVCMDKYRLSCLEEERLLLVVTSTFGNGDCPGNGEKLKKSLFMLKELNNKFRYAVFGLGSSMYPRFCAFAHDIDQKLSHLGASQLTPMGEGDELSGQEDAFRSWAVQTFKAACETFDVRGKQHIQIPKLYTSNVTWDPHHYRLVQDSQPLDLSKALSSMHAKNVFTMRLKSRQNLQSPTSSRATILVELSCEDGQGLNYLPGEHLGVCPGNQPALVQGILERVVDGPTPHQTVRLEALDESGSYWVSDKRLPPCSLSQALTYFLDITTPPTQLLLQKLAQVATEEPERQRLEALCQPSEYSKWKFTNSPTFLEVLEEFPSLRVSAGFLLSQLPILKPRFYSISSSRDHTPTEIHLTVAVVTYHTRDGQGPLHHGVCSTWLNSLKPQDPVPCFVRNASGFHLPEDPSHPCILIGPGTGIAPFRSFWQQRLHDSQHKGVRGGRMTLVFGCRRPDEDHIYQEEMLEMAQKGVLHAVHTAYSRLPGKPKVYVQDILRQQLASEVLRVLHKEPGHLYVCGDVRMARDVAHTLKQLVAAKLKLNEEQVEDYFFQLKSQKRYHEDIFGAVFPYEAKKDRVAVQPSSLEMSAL

Activity [1] [%] | Activity [2] [%] | logD [3] | Activity [4] [%] | Activity [5] [%] | SMILES
98 | 91 |  |  |  | CC1=CC2=NCC(C(=O)c3ccc(-c4ccc(C(=O)O)cc4)cc3)CN2C=C1 (stereo not drawn)
88 | 75 | 2.1 |  |  | CC1=CC=CC2=NCC(C(=O)c3ccc4cc(C)ccc4c3)CN12 (stereo not drawn)
80 | 6 | 1.9 |  |  | COc1ccc2cc(C(=O)C3CN=C4C=CC=C(C)N4C3)ccc2c1 (stereo not drawn)
96 | 86 |  |  |  | CC1=CC2=NCC(C(=O)c3ccc(-c4ccc(O)cc4)cc3)CN2C=C1 (stereo not drawn)
29 | 50 |  |  |  | Cc1ccnc(N)c1
93 | 94 |  |  |  | CC1=CC2=NCC(C(=O)c3ccc(C(=O)O)cc3)CN2C=C1 (stereo not drawn)
 |  | 1.4 | 91 | 123 | COc1ccc(C(=O)C2CN=C3C=CC=CN3C2)cc1OC (stereo not drawn)
70 | 42 |  |  |  | CC1=CC2=NCC(C(=O)c3ccc(C4CCCCC4)cc3)CN2C=C1 (stereo not drawn)
 |  | 1.5 | 90 | 100 | COc1ccc(C(=O)C2CN=C3C=CC=CN3C2)cc1 (stereo not drawn)
7 | 12 |  |  |  | Cc1cc(C)nc(N)c1
 |  | 1.6 | 93 | 100 | CC1=CC=CN2CC(C(=O)c3ccc(C)cc3)CN=C12 (stereo not drawn)
85 | 46 |  |  |  | CC1=CC2=NCC(C(=O)c3ccc(-c4ccc(F)cc4)cc3)CN2C=C1 (stereo not drawn)
67 | 79 |  |  |  | O=C(c1ccc(F)cc1)C1CN=C2C=CC=CN2C1 (stereo not drawn)
86 | 20 | 2.1 |  |  | CC1=CC=CC2=NCC(C(=O)c3ccc(-c4ccccc4)cc3)CN12 (stereo not drawn)
47 | 83 |  |  |  | Cc1cccc(N)n1
 |  |  | 92 | 103 | CC1=CC=CN2CC(C(=O)c3ccccc3)CN=C12 (stereo not drawn)
 |  |  | 87 | 97 | CCOc1ccc(C(=O)C2CN=C3C=C(C)C=CN3C2)cc1 (stereo not drawn)
54 | 75 |  |  |  | CC1=CC2=NCC(C(=O)c3ccc(C#N)cc3)CN2C=C1 (stereo not drawn)
101 | 46 |  |  |  | COc1ccc(COc2ccc(C(=O)C3CN=C4C=C(C)C=CN4C3)cc2)cc1 (stereo not drawn)
73 | 75 |  |  |  | CC1=CC2=NCC(C(=O)c3ccc(OCc4ccccc4)cc3)CN2C=C1 (stereo not drawn)
 |  |  | 86 | 105 | COc1cc(C(=O)C2CN=C3C=CC=CN3C2)cc(OC)c1OC (stereo not drawn)
 |  | 1.5 | 93 | 104 | CC1=CC=CC2=NCC(C(=O)c3ccccc3)CN12 (stereo not drawn)
30 | 46 |  |  |  | CC1=CC2=NCC(C(=O)c3ccc(O)cc3)CN2C=C1 (stereo not drawn)
95 | 121 | 1.9 |  |  | COc1ccc2cc(C(=O)C3CN=C4C=C(C)C=C(C)N4C3)ccc2c1 (stereo not drawn)

SMILES | Activity [1] [%] | Activity [2] [%] | logD [3] | Activity [4] [%] | Activity [5] [%]
Nc1ccccn1 | 95 | 94 |  |  | 
